Experimental data as given in ChEMBL document CHEMBL1800027, “Imidazolopiperazines: hit to lead optimization of new antimalarial agents” (J Med Chem, 2011).

Columns and labels:
[1] = pampa
[2] = target: Cytochrome P450 2C19 (Homo sapiens, UniProt P33261); experiment: Inhibition of CYP 2C19; type: ADME
[3] = Cytotoxicity against human Hep2 cells; type: cell-based; conditions: HEp-2 cells, read-out: TC50 (the source's name)
[4] = system: Plasmodium berghei; experiment: Antimalarial activity against GFP-tagged Plasmodium berghei ANKA infected in NMRI mouse assessed as reduction in parasitemia at 30 mg/kg, po QD administered 24 hrs post infection for 3 days measured on day 4 post infection; type: functional; parameters: scale not given: the % may be the effect or the level left
[5] = system: Plasmodium berghei; experiment: Antimalarial activity against GFP-tagged Plasmodium berghei ANKA infected in NMRI mouse assessed as mouse survival at 30 mg/kg, po administered as single dose 24 hrs post infection measured 72 hrs post infection
[6] = target: Cytochrome P450 3A4 (Homo sapiens, UniProt P08684); experiment: Inhibition of CYP 3A4; type: ADME
[7] = Clearance in male BALB/c mouse at 5 mg/kg, iv by LC/MS/MS analysis; type: ADME, organism-based; parameters: dose 5 mg/kg, route intravenous; conditions: in vivo
How it was run: (§1)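 Male Balb/c mice, n = 3 per group, dosed iv via lateral tail vein at 5 mg/kg and 2 mL/kg. Vehicle 2.5 mg/mL in 75% PEG300/25% DSW, filtered. Six serial retro-orbital blood samples up to 24 h, heparinized plasma. Plasma extracted with acetonitrile/methanol (3:1) plus internal standard for LC/MS/MS (positive ESI, MRM). Noncompartmental analysis.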

[8] = in vitro; conditions: human, Caco-2
[9] = Half-life in male BALB/c mouse at 5 mg/kg, iv by LC/MS/MS analysis; type: ADME, organism-based; parameters: dose 5 mg/kg, route intravenous; conditions: in vivo
How it was run: as §1

[10] = Cytotoxicity against human HuH7 cells; type: cell-based; conditions: Huh-7 cells, read-out: TC50 (the source's name)
[11] = Oral bioavailability in male BALB/c mouse at 20 mg/kg by LC/MS/MS analysis; type: ADME, organism-based; conditions: in vivo
How it was run: (§2)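 Male Balb/c mice, n = 3 per group, given 20 mg/kg orally at 8 mL/kg. Vehicle 2.5 mg/mL in 75% PEG300/25% DSW, filtered. Six serial retro-orbital blood samples up to 24 h, heparinized plasma. Plasma extracted with acetonitrile/methanol (3:1) plus internal standard; LC/MS/MS quantitation by positive ESI MRM. Noncompartmental analysis; values normalized to 30 mg/kg. F = (AUCpo·dose iv)/(AUCiv·dose po).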

[12] = target: Cytochrome P450 2D6 (Homo sapiens, UniProt P10635); experiment: Inhibition of CYP 2D6; type: ADME
[13] = Cytotoxicity against human 293T cells; type: cell-based; conditions: HEK-293T cells, read-out: TC50 (the source's name)
[14] = system: Mus musculus; experiment: AUC (0 to infinity) in male BALB/c mouse at 20 mg/kg, po by LC/MS/MS analysis; type: ADME, organism-based, Plasma; parameters: time infinity, dose 20 mg/kg, route oral; conditions: in vivo
How it was run: as §2

[15] = Cytotoxicity against human HeLa cells; type: cell-based; conditions: read-out: TC50 (the source's name)
[16] = Tmax in male BALB/c mouse at 20 mg/kg, po by LC/MS/MS analysis; type: ADME, organism-based; parameters: dose 20 mg/kg, route oral; conditions: in vivo
How it was run: as §2

[17] = system: Plasmodium berghei; experiment: Antimalarial activity against GFP-tagged Plasmodium berghei ANKA infected in NMRI mouse assessed as mouse survival at 30 mg/kg, po QD administered 24 hrs post infection for 3 days measured on day 30 post infection; type: functional
[18] = Volume of distribution in male BALB/c mouse at 5 mg/kg, iv by LC/MS/MS analysis; type: ADME, organism-based; parameters: dose 5 mg/kg, route intravenous; conditions: in vivo
How it was run: as §1

[19] = system: Plasmodium falciparum; experiment: Antimalarial activity against Plasmodium falciparum W2 infected in human erythrocytes assessed as decrease in parasitemia after 72 hrs; type: functional, organism-based; conditions: W2, 72 h
[20] = AUC (0 to infinity) in male BALB/c mouse at 5 mg/kg, iv by LC/MS/MS analysis; type: ADME, organism-based; parameters: time infinity, dose 5 mg/kg, route intravenous; conditions: plasma
How it was run: as §1

[21] = system: Plasmodium falciparum; experiment: Antimalarial activity against Plasmodium falciparum 3D7 infected in human erythrocytes assessed as decrease in parasitemia after 72 hrs; type: functional, organism-based; conditions: 3D7, 72 h
[22] = Cytotoxicity against mouse BAF3 cells; type: cell-based; conditions: read-out: TC50 (the source's name)
[23] = target: Cytochrome P450 2C9 (Homo sapiens, UniProt P11712); experiment: Inhibition of CYP 2C9; type: ADME
[24] = in vitro; conditions: human, Caco-2; remark: listed apart in the source
[25] = Cytotoxicity against Cricetulus griseus CHO cells; type: cell-based; conditions: chinese hamster, read-out: TC50 (the source's name)
[26] = system: Mus musculus; experiment: Cmax in male BALB/c mouse at 20 mg/kg, po by LC/MS/MS analysis; type: ADME, organism-based; parameters: dose 20 mg/kg, route oral; conditions: in vivo
How it was run: as §2

[27] = Half life in male BALB/c mouse at 20 mg/kg, po by LC/MS/MS analysis; type: ADME, organism-based; parameters: dose 20 mg/kg, route oral; conditions: in vivo
How it was run: as §2

[28] = target: T1, Cytochrome P450 1A2 (Homo sapiens, UniProt P05177); experiment: Inhibition of CYP 1A2; type: ADME
T1 sequence (P05177 whole entry): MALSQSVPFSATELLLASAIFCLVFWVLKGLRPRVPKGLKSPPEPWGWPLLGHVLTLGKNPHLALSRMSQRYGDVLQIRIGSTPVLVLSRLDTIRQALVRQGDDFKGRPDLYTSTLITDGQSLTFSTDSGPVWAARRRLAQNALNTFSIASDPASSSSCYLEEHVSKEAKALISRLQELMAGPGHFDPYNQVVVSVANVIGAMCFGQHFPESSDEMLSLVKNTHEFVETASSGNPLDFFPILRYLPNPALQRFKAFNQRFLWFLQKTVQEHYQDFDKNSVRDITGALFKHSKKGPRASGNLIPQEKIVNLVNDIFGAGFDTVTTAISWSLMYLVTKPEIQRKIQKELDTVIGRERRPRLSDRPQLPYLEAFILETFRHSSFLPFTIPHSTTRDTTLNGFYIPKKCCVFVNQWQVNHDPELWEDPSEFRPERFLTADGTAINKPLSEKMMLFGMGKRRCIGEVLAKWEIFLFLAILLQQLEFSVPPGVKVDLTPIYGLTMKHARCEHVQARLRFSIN

[29] = system: Rattus norvegicus; experiment: Toxicity in rat assessed as adverse effect at 500 mg/kg; type: organism-based; parameters: dose 500 mg/kg; conditions: in vivo
[30] = Aqueous solubility of the compound at pH 6.8; type: physicochemical; conditions: buffer
[31] = Selectivity index, ratio TC50 for human HuH7 cells to IC50 for Plasmodium falciparum; type: functional, Huh-7
[32] = target: Voltage-gated inwardly rectifying potassium channel KCNH2 (Homo sapiens, UniProt Q12809)
[33] = Cmax in po dosed mouse; type: ADME, organism-based; parameters: route oral; conditions: in vivo
[34] = Selectivity index, ratio TC50 for human HeLa cells to IC50 for Plasmodium falciparum; type: functional

Sequence of Cytochrome P450 2D6 (P10635 whole entry): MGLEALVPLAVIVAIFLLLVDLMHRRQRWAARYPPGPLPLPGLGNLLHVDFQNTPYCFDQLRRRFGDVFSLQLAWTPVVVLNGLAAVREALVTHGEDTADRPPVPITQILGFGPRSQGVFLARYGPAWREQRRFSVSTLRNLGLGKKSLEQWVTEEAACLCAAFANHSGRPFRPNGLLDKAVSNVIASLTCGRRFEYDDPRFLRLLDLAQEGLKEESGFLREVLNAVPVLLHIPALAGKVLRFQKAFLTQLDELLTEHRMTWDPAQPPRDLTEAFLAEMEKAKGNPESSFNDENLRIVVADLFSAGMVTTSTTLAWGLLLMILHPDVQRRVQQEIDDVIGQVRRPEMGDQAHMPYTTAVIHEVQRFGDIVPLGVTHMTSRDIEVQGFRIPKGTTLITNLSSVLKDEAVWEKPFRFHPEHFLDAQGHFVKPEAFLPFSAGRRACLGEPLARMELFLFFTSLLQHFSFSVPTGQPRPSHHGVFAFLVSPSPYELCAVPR
Sequence of Cytochrome P450 2C19 (P33261 whole entry): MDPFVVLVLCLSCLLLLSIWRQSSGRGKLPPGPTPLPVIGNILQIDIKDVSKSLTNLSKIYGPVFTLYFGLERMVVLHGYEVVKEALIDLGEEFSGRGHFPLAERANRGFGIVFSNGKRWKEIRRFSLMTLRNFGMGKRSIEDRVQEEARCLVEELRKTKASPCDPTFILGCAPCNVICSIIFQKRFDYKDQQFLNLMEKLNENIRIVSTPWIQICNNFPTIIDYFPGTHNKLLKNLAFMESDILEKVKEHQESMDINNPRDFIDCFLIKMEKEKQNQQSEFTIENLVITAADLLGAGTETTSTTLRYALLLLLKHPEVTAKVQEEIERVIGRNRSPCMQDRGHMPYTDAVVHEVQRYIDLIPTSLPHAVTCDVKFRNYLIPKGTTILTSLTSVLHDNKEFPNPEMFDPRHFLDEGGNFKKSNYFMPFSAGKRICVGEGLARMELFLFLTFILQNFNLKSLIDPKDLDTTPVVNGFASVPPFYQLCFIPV
Sequence of Cytochrome P450 3A4 (P08684 whole entry): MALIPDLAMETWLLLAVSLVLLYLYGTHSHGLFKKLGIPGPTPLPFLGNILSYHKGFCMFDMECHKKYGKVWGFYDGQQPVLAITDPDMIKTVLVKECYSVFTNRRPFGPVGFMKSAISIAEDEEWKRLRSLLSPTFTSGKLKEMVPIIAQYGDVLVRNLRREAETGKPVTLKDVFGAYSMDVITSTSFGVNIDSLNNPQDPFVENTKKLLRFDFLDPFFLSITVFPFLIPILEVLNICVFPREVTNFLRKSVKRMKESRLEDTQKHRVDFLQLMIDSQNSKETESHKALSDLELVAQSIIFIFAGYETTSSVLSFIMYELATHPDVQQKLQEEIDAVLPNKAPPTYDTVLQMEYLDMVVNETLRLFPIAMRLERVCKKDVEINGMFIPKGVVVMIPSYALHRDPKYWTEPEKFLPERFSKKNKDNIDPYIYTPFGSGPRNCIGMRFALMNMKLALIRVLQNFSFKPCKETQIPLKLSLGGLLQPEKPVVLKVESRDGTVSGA
Sequence of Cytochrome P450 2C9 (P11712 whole entry): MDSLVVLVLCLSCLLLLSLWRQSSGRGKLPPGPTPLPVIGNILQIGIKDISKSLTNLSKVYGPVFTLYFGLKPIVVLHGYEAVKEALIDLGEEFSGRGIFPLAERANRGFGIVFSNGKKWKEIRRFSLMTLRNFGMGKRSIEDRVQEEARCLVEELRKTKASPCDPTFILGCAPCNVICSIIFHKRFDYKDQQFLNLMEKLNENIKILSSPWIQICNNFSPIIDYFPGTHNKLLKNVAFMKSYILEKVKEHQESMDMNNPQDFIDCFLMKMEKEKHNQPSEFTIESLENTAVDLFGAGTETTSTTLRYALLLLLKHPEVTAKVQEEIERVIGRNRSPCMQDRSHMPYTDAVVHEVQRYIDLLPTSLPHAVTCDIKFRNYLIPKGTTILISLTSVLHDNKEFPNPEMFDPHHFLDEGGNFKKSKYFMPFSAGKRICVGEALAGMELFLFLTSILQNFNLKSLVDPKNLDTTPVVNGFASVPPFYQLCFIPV
Sequence of Voltage-gated inwardly rectifying potassium channel KCNH2 (Q12809 whole entry): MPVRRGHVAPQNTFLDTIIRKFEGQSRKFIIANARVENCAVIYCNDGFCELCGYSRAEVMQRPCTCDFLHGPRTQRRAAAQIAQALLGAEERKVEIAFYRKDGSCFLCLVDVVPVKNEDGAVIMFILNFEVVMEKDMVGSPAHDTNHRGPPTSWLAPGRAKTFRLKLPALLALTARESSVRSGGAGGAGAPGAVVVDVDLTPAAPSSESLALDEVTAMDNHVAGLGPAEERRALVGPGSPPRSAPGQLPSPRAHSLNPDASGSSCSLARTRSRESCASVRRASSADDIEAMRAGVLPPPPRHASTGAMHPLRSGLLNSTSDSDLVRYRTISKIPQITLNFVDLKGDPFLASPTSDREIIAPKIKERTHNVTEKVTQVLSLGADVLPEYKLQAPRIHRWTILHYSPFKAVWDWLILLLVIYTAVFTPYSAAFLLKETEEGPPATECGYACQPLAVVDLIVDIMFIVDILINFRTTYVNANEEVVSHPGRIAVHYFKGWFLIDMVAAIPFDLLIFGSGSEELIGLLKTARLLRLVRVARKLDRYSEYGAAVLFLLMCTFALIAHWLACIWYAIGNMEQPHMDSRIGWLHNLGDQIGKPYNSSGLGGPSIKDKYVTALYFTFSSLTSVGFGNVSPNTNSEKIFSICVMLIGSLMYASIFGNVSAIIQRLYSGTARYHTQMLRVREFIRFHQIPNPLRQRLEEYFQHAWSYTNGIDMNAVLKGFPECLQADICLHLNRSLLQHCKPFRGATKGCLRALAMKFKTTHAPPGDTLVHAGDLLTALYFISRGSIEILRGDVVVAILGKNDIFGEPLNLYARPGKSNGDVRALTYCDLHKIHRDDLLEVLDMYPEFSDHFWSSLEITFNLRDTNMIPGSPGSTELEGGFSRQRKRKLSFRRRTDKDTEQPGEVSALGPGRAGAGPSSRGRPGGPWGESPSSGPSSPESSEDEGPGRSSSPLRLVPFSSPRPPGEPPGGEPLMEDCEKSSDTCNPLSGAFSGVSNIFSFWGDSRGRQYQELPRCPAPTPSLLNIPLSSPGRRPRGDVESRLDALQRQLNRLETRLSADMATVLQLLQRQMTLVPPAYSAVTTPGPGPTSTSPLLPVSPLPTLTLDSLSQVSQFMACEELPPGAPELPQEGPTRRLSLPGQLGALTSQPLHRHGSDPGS

With CC(C)(N)C(=O)N1CCn2c(nc(-c3ccc(F)cc3)c2Nc2ccc(F)cc2)C1 as the molecule, how does the permeability [1] read?
Its permeability is 81%.

What about the IC50 [2] of the same molecule?
Its IC50 is greater than 8.9 µM.

What about the CC50 [3] of the same molecule?
Its CC50 is greater than 12 µM.

What about the Activity [4] of the same molecule?
Its Activity is 99.6%.

What about the Survival [5] of the same molecule?
Its Survival is 7.7 days.

And the IC50 [6]?
The IC50 was greater than 8.9 µM.

What about the clearance [7] of the same molecule?
Its clearance is 3.6 L/h/kg.

And the Papp A→B [8]?
The Papp A→B was 30.5 nm/s.

And the half-life [9]?
Its half-life is 6.2 h.

What about the CC50 [10] of the same molecule?
The CC50 was greater than 12 µM.

And the bioavailability [11]?
The bioavailability was 87%.

And the IC50 [12]?
The IC50 was greater than 8.9 µM.

And the CC50 [13]?
Its CC50 is greater than 12 µM.

What about the AUC [14] of the same molecule?
The AUC was 17.894 µM·h.

And the CC50 [15]?
Its CC50 is greater than 12 µM.

And the Tmax [16]?
Its Tmax is 1.67 h.

And the Survival [17]?
The Survival was 14 days.

And the Vd [18]?
Its Vd is 23.7 L/kg.

What about the IC50 [19] of the same molecule?
The IC50 was 0.025 µM.

And the AUC(0-inf) [20]?
The AUC(0-inf) was 3.44 µM·h.

What about the IC50 [21] of the same molecule?
The IC50 was 0.02 µM.

What about the CC50 [22] of the same molecule?
The CC50 was greater than 12 µM.

And the IC50 [23]?
The IC50 was greater than 8.9 µM.

What about the Papp B→A [24] of the same molecule?
Its Papp B→A is 83.8 nm/s.

What about the CC50 [25] of the same molecule?
Its CC50 is greater than 12 µM.

What about the Cmax [26] of the same molecule?
Its Cmax is 1.8 µM.

What about the half-life [27] of the same molecule?
The half-life was 9 h.

What about the IC50 [28] of the same molecule?
The IC50 was greater than 8.9 µM.

What about the Activity [29] of the same molecule?
The Activity was “Non-toxic”.

Which results are given for NCC(=O)N1CCn2c(nc(-c3ccccc3)c2Nc2ccc3c(c2)OCO3)C1?
IC50 [2]: > 10 µM; IC50 [6]: > 10 µM; solubility [30]: > 175 µM; CC50 [10]: > 10 µM; IC50 [12]: > 10 µM; Selectivity Index [31]: >20; IC50 [32]: 19 µM; Cmax [33]: 0.32 µM; IC50 [19]: 0.097 µM; Selectivity Index [34]: >20; IC50 [21]: 0.063 µM; IC50 [23]: > 10 µM; IC50 [28]: > 10 µM
